Measured values collected from several papers.
Each line is one published result; the experiments were not run side by side. Converted amounts (≈) assume the structure as drawn.
Organism: Micrococcus luteus

Compound	observed	method	strain	tested at	time	quantity	value
CN[C@H](CC(C)C)C(=O)N[C@H]1C(=O)N[C@@H](CC(N)=O)C(=O)N[C@H]2C(=O)N[C@H]3C(=O)N[C@H](C(=O)N[C@H](C(=O)O)c4cc(O)cc(O)c4-c4cc3ccc4O)[C@H](O)c3ccc(c(Cl)c3)Oc3cc2cc(c3O[C@@H]2O[C@H](CO)[C@@H](O)[C@H](O)[C@H]2O[C@H]2C[C@](C)(N)[C@H](O)[C@H](C)O2)Oc2ccc(cc2Cl)[C@H]1O	microbial growth	broth dilution	ML01			MIC	0.13 µg/mL
O=C1NN=C(N=Cc2ccc(O)c(O)c2)C1=NNn1c(-c2ccccc2)nc2ccccc2c1=O	microbial growth	broth dilution			24 h	MIC	53.5 µM
CC1(C)S[C@@H]2[C@H](NC(=O)[C@H](N)c3ccccc3)C(=O)N2[C@H]1C(=O)O	microbial growth	agar dilution	ATCC10240	26.93 µM		inhibition	100%
CC1=NN(CNc2c(O)c(S(=O)(=O)O)cc3ccccc23)C(=O)C1=NNn1c(-c2ccccc2)nc2ccccc2c1=O	microbial growth	broth dilution			24 h	MIC	83.7 µM
O=C(O)c1cn(C2CC2)c2cc(N3CCNCC3)c(F)cc2c1=O	microbial growth	disc diffusion		100 µg/mL	24 h	inhibition zone	25 mm
O=C(O)CN1C(=O)/C(=C/c2ccc(-c3ccc(N(c4ccccc4)c4ccccc4)cc3)c3ccccc23)SC1=S	microbial killing	broth dilution	ATCC10240			MBC	62.5 µg/mL (≈ 109 µM)
C/C=C(\C)c1cc(O)c(C)c(OC(=O)c2c(C)c(Cl)c(O)c(Cl)c2O)c1	microbial growth	broth dilution	ML01			MIC	4 µg/mL
CN[C@H](CC(C)C)C(=O)N[C@H]1C(=O)N[C@@H](CC(N)=O)C(=O)N[C@H]2C(=O)N[C@H]3C(=O)N[C@H](C(=O)N[C@H](C(=O)O)c4cc(O)cc(O)c4-c4cc3ccc4O)[C@H](O)c3ccc(c(Cl)c3)Oc3cc2cc(c3O[C@@H]2O[C@H](CO)[C@@H](O)[C@H](O)[C@H]2O[C@H]2C[C@](C)(N)[C@H](O)[C@H](C)O2)Oc2ccc(cc2Cl)[C@H]1O	microbial growth	broth dilution	ATCC10240			MIC	0.12 µg/mL
O=C1NN=C(N=Cc2ccccc2O)C1=NNn1c(-c2ccccc2)nc2ccccc2c1=O	microbial growth	broth dilution			24 h	MIC	55.4 µM
